Measured values reported in ChEMBL document CHEMBL1152580, “Toward establishing structure-activity relationships for oxygenated coumarins as differentiation inducers of promonocytic leukemic cells” (Bioorg Med Chem, 2009).
The source made the active and inactive calls. The calls are words filed in the database; no cut-off is given here.

Assays:
[1] = system: U-937; assay: Growth inhibition of human U937 cells assessed as [3H]5-methyl thymidine incorporation after 48 hrs by liquid scintillation counting; format: functional, cell-based
In short: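 Exponentially growing U-937 cells (10⁴ per well in RPMI 1640) exposed to coumarins up to 2.0 mM or 0.0001% (v/v) DMSO for 48 h. 0.5 µCi [³H]5-methyl thymidine added 12 h before the end. Cells harvested, incorporation read by liquid scintillation counting as % of DMSO control. IC50 from sigmoidal dose-response fit; quadruplicate, at least four independent experiments.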

[2] = system: U-937; assay: Cytotoxicity against human U937 cells after 48 hrs by trypan blue assay; format: functional; conditions: U-937, 48 h
In short: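 U-937 cells in exponential growth seeded at 10⁵ cells/mL RPMI 1640, exposed to coumarin 0.15 µM to 2.0 mM or 0.0001% (v/v) DMSO vehicle for 48 h at 5% CO₂. Viable cells counted by trypan blue exclusion (0.4%, 5 min) in a hemocytometer. CC50 from sigmoidal dose-response fit; quadruplicate, at least four independent experiments.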

[3] = system: U-937; assay: Induction of human U937 cell differentiation assessed as increase in rhC5a-stimulated intracellular calcium at 25 uM after 2 days; format: functional, cell-based
In short: (§1)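 CD88 read-out as C5a-evoked Ca²⁺ release: U-937 cells (1 × 10⁶/mL) treated 48 h with 5, 25 or 50 µM compound, 400 µM dbcAMP or 0.0001% DMSO. Loaded with 2 µM Fura 2-AM in BSS pH 7.5, 30 min, 37 °C, then 2 × 10⁶ cells/mL. F340/F380 (emission 505 nm) recorded for 8 min at 37 °C with rhC5a or ATP injection. Calibrated with Triton X-100/EGTA; ≥3 experiments.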

[4] = system: U-937; assay: Induction of human U937 cell differentiation assessed as increase in rhC5a-stimulated intracellular calcium at 50 uM after 2 days; format: functional, cell-based; in short: as §1
[5] = system: U-937; assay: Induction of human U937 cell differentiation assessed as expression of CD88 receptor at 25 uM after 2 days; format: functional, cell-based; in short: as §1
[6] = system: U-937; assay: Induction of human U937 cell differentiation assessed as expression of CD88 receptor at 50 uM after 2 days; format: functional, cell-based; in short: as §1
[7] = system: U-937; assay: Induction of human U937 cell differentiation assessed as expression of CD88 receptor at 5 uM after 2 days; format: functional, cell-based; in short: as §1
[8] = system: U-937; assay: Growth inhibition of human U937 cells assessed as cell proliferation after 72 hrs; format: functional, cell-based; conditions: TDE = time-dependent effect
In short: (§2)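 U-937 cells seeded at 10⁵ cells/mL and treated with 25 or 50 µM compound, 400 µM dbcAMP (positive control) or 0.0001% (v/v) DMSO for up to 72 h (sampled at 24, 48, 72 h). Cell number counted on a Coulter Z-1, with density kept ≤1 × 10⁶ cells/mL. Expressed as % of DMSO control; n = 3.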

[9] = system: U-937; assay: Growth inhibition of human U937 cells assessed as proliferation at 50 uM after 72 hrs; format: functional; conditions: U-937, 72 h, read-out: Activity; in short: as §2
[10] = system: U-937; assay: Induction of human U937 cell differentiation assessed as burst oxidative capacity at 25 uM after 72 hrs by NBT reduction assay relative to control; format: functional, cell-based
In short: (§3)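 NBT reduction: U-937 cells (2 × 10⁵/mL) treated 72 h with 25 or 50 µM compound, 1 µM ATRA (positive control) or 0.0001% (v/v) DMSO. Washed, then incubated in RPMI containing 1 mg/mL NBT and 1 µg/mL PMA for 30 min at 37 °C. Formazan dissolved in DMSO, A570 read relative to DMSO control (=1); n = 3.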

[11] = system: U-937; assay: Induction of human U937 cell differentiation assessed as burst oxidative capacity at 50 uM after 72 hrs by NBT reduction assay relative to control; format: functional, cell-based; in short: as §3
[12] = system: U-937; assay: Induction of human U937 cell differentiation assessed as expression of CD11b levels at 25 uM after 72 hrs relative to control; format: functional, cell-based
In short: (§4)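 U-937 cells (2 × 10⁵/mL) treated 72 h with 25 or 50 µM compound, 400 µM dbcAMP (positive control) or 0.0001% (v/v) DMSO. Washed in PBS, stained with saturating PE anti-CD11b or isotype control, 4 °C, 30 min. Analysed by flow cytometry, ≥5000 events; CD11b relative to DMSO control (=1); n = 3.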

[13] = system: U-937; assay: Induction of human U937 cell differentiation assessed as expression of CD11b levels at 50 uM after 72 hrs relative to control; format: functional, cell-based; in short: as §4

| IC50 [1] | SMILES | CC50 [2] | other results |
| --- | --- | --- | --- |
| > 400 µM | C=C(C)C(O)COc1cc2oc(=O)ccc2cc1OC (configuration not stated) | 704 µM |  |
| 25.3 µM | COC(C)(C)C(O)COc1c2c(cc3oc(=O)ccc13)OCO2 (configuration not stated) | 365 µM | Activity [3]: Active; Activity [4]: Active; Activity [5]: Agonist; Activity [6]: Active; Activity [7]: inactive; growth inhibition (GI) [8]: tde; growth at 50 µM [9]: 62.5%; Activity [10]: Active; Activity [11]: Active; Activity [12]: inactive; Activity [13]: inactive |
| > 400 µM | COc1cc2ccc(=O)oc2cc1OCC=C(C)C [PRENYLETIN 6-METHYL ETHER] | 799 µM |  |
| 177 µM | COc1cc(OC)c2ccc(=O)oc2c1OCC=C(C)C [ARTANIN] | 535 µM |  |
| > 400 µM | COc1c2c(c(OC)c3oc(=O)ccc13)OCO2 | > 2000 µM |  |
| > 400 µM | COc1cc2oc(=O)ccc2c(OC)c1O [FRAXINOL] | > 2000 µM |  |
| 2.2 µM | COc1c2c(cc3oc(=O)ccc13)OCO2 | 252 µM |  |
| > 400 µM | COc1c2c(cc3ccc(=O)oc13)OCO2 | > 2000 µM |  |
| 182 µM | COc1cc2oc(=O)ccc2c(OC)c1OC [5,6,7-TRIMETHOXYCOUMARIN] | 790 µM |  |
| > 400 µM | CC1(C)OC1COc1c2c(cc3oc(=O)ccc13)OCO2 (configuration not stated) | 899 µM |  |
| > 400 µM | COc1cc(OC)c2ccc(=O)oc2c1OC | > 2000 µM |  |
| > 400 µM | COc1cc(OC)c2ccc(=O)oc2c1O [LEPTODACTYLONE] | > 2000 µM |  |

The next lines start with the molecule.

| SMILES | IC50 [1] | CC50 [2] | other results |
| --- | --- | --- | --- |
| O=c1ccc2c(F)c3c(cc2o1)OCO3 | > 400 µM | > 2000 µM |  |
| O=c1ccc2cc3c(cc2o1)OCO3 [AYAPIN] | > 400 µM | > 2000 µM |  |
| O=c1ccc2c(O)c3c(cc2o1)OCO3 | 255 µM | > 2000 µM |  |
| O=c1ccc2ccc3c(c2o1)OCO3 | > 400 µM | > 2000 µM |  |
| O=c1ccc2c(Br)c3c(cc2o1)OCO3 | > 400 µM | > 2000 µM |  |
| CC(C)=CCOc1cc2oc(=O)ccc2cc1O [PRENYLETIN] | > 400 µM | 820 µM |  |
| CC(C)=CCOc1c2c(cc3oc(=O)ccc13)OCO2 | 3.5 µM | 266 µM |  |
| CC(C)(Cl)C(O)COc1c2c(cc3oc(=O)ccc13)OCO2 (configuration not stated) | 227 µM | 567 µM |  |
| CC(C)(O)C(O)COc1c2c(cc3oc(=O)ccc13)OCO2 (configuration not stated) | 192 µM | 420 µM | Activity [4]: Active; Activity [6]: Active; Activity [7]: inactive; growth inhibition (GI) [8]: tde; growth at 50 µM [9]: 38%; Activity [10]: Active; Activity [13]: inactive |
| O=c1ccc2ccccc2o1 [COUMARIN] | > 400 µM | > 2000 µM |  |
